Reference: ChEMBL document CHEMBL1140069, “In vitro antifungal activity of polyfunctionalized 2-(hetero)arylquinolines prepared through imino Diels-Alder reactions” (2008)
Values after ≈ are worked out from the molar mass of the structure shown.

What was measured:
Type in all cases: functional
Cryptococcus neoformans [1] = experiment: Antimicrobial activity against Cryptococcus neoformans IM 031631 isolate at 50 ug/ml after 48 hrs
Procedure, shortened: (§1)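 Percent growth inhibition in 96-well microplates. Compound stocks in DMSO (≤2%) were diluted in RPMI-1640 to final 100–6.25 µg/mL, and 100 µL inoculum was added (final 200 µL). Controls were a growth well (inoculum with matching DMSO, no compound) and a sterility well (no inoculum). Inhibition was calculated against growth and sterility wells.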

Cryptococcus neoformans [2] = experiment: Antimicrobial activity against Cryptococcus neoformans IM 00319 isolate at 12.5 ug/ml after 48 hrs; procedure, shortened: as §1
Cryptococcus neoformans [3] = experiment: Antimicrobial activity against Cryptococcus neoformans IM 983040 isolate at 6.25 ug/ml after 48 hrs
Procedure, shortened: (§2)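 Clinical Cryptococcus isolates kept on Sabouraud-dextrose agar slopes; inoculum 1–5 × 10³ CFU/mL. Quinoline DMSO stocks were diluted in RPMI-1640 to final 100–6.25 µg/mL, with DMSO ≤2%. An equal volume of inoculum was added (200 µL per well). Run in triplicate.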

Cryptococcus neoformans [4] = experiment: Antimicrobial activity against Cryptococcus neoformans IM 961951 isolate at 12.5 ug/ml after 48 hrs; procedure, shortened: as §1
Cryptococcus neoformans [5] = experiment: Antimicrobial activity against Cryptococcus neoformans IM 042074 isolate at 6.25 ug/ml after 48 hrs; procedure, shortened: as §1
Cryptococcus neoformans [6] = experiment: Antimicrobial activity against Cryptococcus neoformans IM 042074 isolate at 12.5 ug/ml after 48 hrs; procedure, shortened: as §1
Cryptococcus neoformans [7] = experiment: Antimicrobial activity against Cryptococcus neoformans IM 961951 isolate at 6.25 ug/ml after 48 hrs; procedure, shortened: as §2
Cryptococcus neoformans [8] = experiment: Antimicrobial activity against Cryptococcus neoformans IM 961951 isolate at 50 ug/ml after 48 hrs; procedure, shortened: as §2
Cryptococcus neoformans [9] = experiment: Antimicrobial activity against Cryptococcus neoformans IM 972751 isolate at 50 ug/ml after 48 hrs; procedure, shortened: as §2
Cryptococcus neoformans [10] = experiment: Antimicrobial activity against Cryptococcus neoformans IM 972751 isolate at 6.25 ug/ml after 48 hrs; procedure, shortened: as §2
Cryptococcus neoformans [11] = experiment: Antimicrobial activity against Cryptococcus neoformans ATCC 32264 at 25 ug/ml after 48 hrs; conditions: ATCC 32264, 48 h; procedure, shortened: as §1
Cryptococcus neoformans [12] = experiment: Antimicrobial activity against Cryptococcus neoformans ATCC 32264 at 12.5 ug/ml after 48 hrs; conditions: ATCC 32264, 48 h; procedure, shortened: as §1
Cryptococcus neoformans [13] = experiment: Antimicrobial activity against Cryptococcus neoformans IM 052470 isolate at 100 ug/ml after 48 hrs; procedure, shortened: as §1
Cryptococcus neoformans [14] = experiment: Antimicrobial activity against Cryptococcus neoformans IM 983036 isolate at 50 ug/ml after 48 hrs; procedure, shortened: as §2
Cryptococcus neoformans [15] = experiment: Antimicrobial activity against Cryptococcus neoformans IM 042074 isolate at 25 ug/ml after 48 hrs; procedure, shortened: as §1
Cryptococcus neoformans [16] = experiment: Antimicrobial activity against Cryptococcus neoformans IM 031631 isolate at 25 ug/ml after 48 hrs; procedure, shortened: as §1
Cryptococcus neoformans [17] = experiment: Antimicrobial activity against Cryptococcus neoformans IM 052470 isolate at 25 ug/ml after 48 hrs; procedure, shortened: as §1
Cryptococcus neoformans [18] = experiment: Antimicrobial activity against Cryptococcus neoformans IM 983036 isolate at 6.25 ug/ml after 48 hrs; procedure, shortened: as §2
Cryptococcus neoformans [19] = experiment: Antimicrobial activity against Cryptococcus neoformans IM 983036 isolate at 100 ug/ml after 48 hrs; procedure, shortened: as §2
Aspergillus niger = experiment: Antifungal activity against Aspergillus niger ATCC 9029 after 48 hrs by broth microdilution technique; conditions: ATCC 9029, 48 h
Procedure, shortened: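 CLSI broth microdilution: M-27 A2 for yeasts and M-38 A for filamentous fungi. Medium is RPMI-1640 buffered to pH 7.0 with MOPS. Compound is diluted twofold from 250 to 0.98, final DMSO ≤2%. Inoculum is 1–5 × 10³ CFU/mL. Plates are incubated at 35 °C in a moist, dark chamber and read visually at 48 h. MIC100 is the lowest concentration giving total growth inhibition versus drug-free control.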

Cryptococcus neoformans [20] = experiment: Antimicrobial activity against Cryptococcus neoformans IM 031706 isolate at 6.25 ug/ml after 48 hrs; procedure, shortened: as §1
Cryptococcus neoformans [21] = experiment: Antimicrobial activity against Cryptococcus neoformans IM 052470 isolate at 50 ug/ml after 48 hrs; procedure, shortened: as §1
Cryptococcus neoformans [22] = experiment: Antimicrobial activity against Cryptococcus neoformans IM 972751 isolate at 25 ug/ml after 48 hrs; procedure, shortened: as §2
Cryptococcus neoformans [23] = experiment: Antimicrobial activity against Cryptococcus neoformans IM 972751 isolate at 100 ug/ml after 48 hrs; procedure, shortened: as §2
Candida albicans [24] = experiment: Antimicrobial activity against Candida albicans ATCC 10231 at 25 ug/ml after 24 hrs; conditions: ATCC 10231, 24 h
Procedure, shortened: (§3)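 Growth-inhibition microplate test. Strains are grown on Sabouraud-chloramphenicol agar for 48 h at 30 °C, and inoculum is added to RPMI-1640 containing compound at a final 100–6.25, with DMSO ≤2%. Each strain has a growth control (same DMSO, no compound) and a sterility control.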

Cryptococcus neoformans [25] = experiment: Antimicrobial activity against Cryptococcus neoformans IM 031631 isolate at 12.5 ug/ml after 48 hrs; procedure, shortened: as §1
Candida albicans [26] = experiment: Antimicrobial activity against Candida albicans C130 isolate at 100 ug/ml after 24 hrs; procedure, shortened: as §3
Candida tropicalis [27] = experiment: Antimicrobial activity against Candida tropicalis C131 isolate at 100 ug/ml after 24 hrs; procedure, shortened: as §1
Candida albicans [28] = experiment: Antimicrobial activity against Candida albicans C126 isolate at 12.5 ug/ml after 24 hrs; procedure, shortened: as §3
Candida tropicalis [29] = experiment: Antimicrobial activity against Candida tropicalis C131 isolate at 25 ug/ml after 24 hrs; procedure, shortened: as §1
Nakaseomyces glabratus [30] = experiment: Antimicrobial activity against Candida glabrata C115 isolate at 12.5 ug/ml after 24 hrs; procedure, shortened: as §3
Candida albicans [31] = experiment: Antimicrobial activity against Candida albicans C128 isolate at 50 ug/ml after 24 hrs; procedure, shortened: as §3
Candida tropicalis [32] = experiment: Antimicrobial activity against Candida tropicalis C131 isolate at 6.25 ug/ml after 24 hrs; procedure, shortened: as §1
Candida albicans [33] = experiment: Antimicrobial activity against Candida albicans C129 isolate at 100 ug/ml after 24 hrs; procedure, shortened: as §3
Candida albicans [34] = experiment: Antimicrobial activity against Candida albicans C130 isolate at 50 ug/ml after 24 hrs; procedure, shortened: as §3
Candida albicans [35] = experiment: Antimicrobial activity against Candida albicans C128 isolate at 100 ug/ml after 24 hrs; procedure, shortened: as §3
Candida parapsilosis = experiment: Antimicrobial activity against Candida parapsilosis C124 isolate at 12.5 ug/ml after 24 hrs; conditions: Lodderomyces parapsilosis; procedure, shortened: as §1
Candida albicans [36] = experiment: Antimicrobial activity against Candida albicans C127 isolate at 100 ug/ml after 24 hrs; conditions: C127, 24 h; procedure, shortened: as §3
Nakaseomyces glabratus [37] = experiment: Antimicrobial activity against Candida glabrata C115 isolate at 50 ug/ml after 24 hrs; procedure, shortened: as §1
Candida albicans [38] = experiment: Antimicrobial activity against Candida albicans C128 isolate at 6.25 ug/ml after 24 hrs; procedure, shortened: as §3
Pichia kudriavzevii [39] = experiment: Antimicrobial activity against Candida krusei C117 isolate at 6.25 ug/ml after 24 hrs; procedure, shortened: as §1
Pichia kudriavzevii [40] = experiment: Antimicrobial activity against Candida krusei C117 isolate at 25 ug/ml after 24 hrs; procedure, shortened: as §1
Candida albicans [41] = experiment: Antimicrobial activity against Candida albicans C126 isolate at 25 ug/ml after 24 hrs; procedure, shortened: as §3
Candida albicans [42] = experiment: Antimicrobial activity against Candida albicans C128 isolate at 25 ug/ml after 24 hrs; procedure, shortened: as §3

`c1ccc(-c2ccc3ccccc3n2)cc1` [2-PHENYLQUINOLINE] gave an inhibition at 50 µg/mL (Cryptococcus neoformans [1]) of 34%, an inhibition at 12.5 µg/mL (Cryptococcus neoformans [2]) of 0% and an inhibition at 6.25 µg/mL (Cryptococcus neoformans [3]) of 0%. For the same compound, the inhibition at 12.5 µg/mL (Cryptococcus neoformans [4]) was 0%, the inhibition at 6.25 µg/mL (Cryptococcus neoformans [5]) was 0% and the inhibition at 12.5 µg/mL (Cryptococcus neoformans [6]) was 7%. For the same compound, the inhibition at 6.25 µg/mL (Cryptococcus neoformans [7]) was 0%, the inhibition at 50 µg/mL (Cryptococcus neoformans [8]) was 32% and the inhibition at 50 µg/mL (Cryptococcus neoformans [9]) was 54%. It also gave an inhibition at 6.25 µg/mL (Cryptococcus neoformans [10]) of 0%, an inhibition at 25 µg/mL (Cryptococcus neoformans [11]) of 77% and an inhibition at 12.5 µg/mL (Cryptococcus neoformans [12]) of 32%. For the same compound, the inhibition at 100 µg/mL (Cryptococcus neoformans [13]) was 88%, the inhibition at 50 µg/mL (Cryptococcus neoformans [14]) was 12% and the inhibition at 25 µg/mL (Cryptococcus neoformans [15]) was 33%. The inhibition at 25 µg/mL (Cryptococcus neoformans [16]) was 15%, the inhibition at 25 µg/mL (Cryptococcus neoformans [17]) was 35% and the inhibition at 6.25 µg/mL (Cryptococcus neoformans [18]) was 0%. For the same compound, the inhibition at 100 µg/mL (Cryptococcus neoformans [19]) was 32%, the MIC (Aspergillus niger) was over 250 µg/mL and the inhibition at 6.25 µg/mL (Cryptococcus neoformans [20]) was 0%. The inhibition at 50 µg/mL (Cryptococcus neoformans [21]) was 76%, the inhibition at 25 µg/mL (Cryptococcus neoformans [22]) was 22% and the inhibition at 100 µg/mL (Cryptococcus neoformans [23]) was 83%. It also gave an inhibition at 25 µg/mL (Candida albicans [24]) of 0% and an inhibition at 12.5 µg/mL (Cryptococcus neoformans [25]) of 5%.

For `c1ccc2nc(-c3ccncc3)ccc2c1`, the inhibition at 100 µg/mL (Candida albicans [26]) was 84%, the inhibition at 100 µg/mL (Candida tropicalis [27]) was 100% and the inhibition at 12.5 µg/mL (Candida albicans [28]) was 0%. For the same compound, the inhibition at 50 µg/mL (Cryptococcus neoformans [1]) was 75%, the inhibition at 12.5 µg/mL (Cryptococcus neoformans [2]) was 32% and the inhibition at 6.25 µg/mL (Cryptococcus neoformans [3]) was 0%. It also gave an inhibition at 25 µg/mL (Candida tropicalis [29]) of 60%, an inhibition at 12.5 µg/mL (Nakaseomyces glabratus [30]) of 1% and an inhibition at 12.5 µg/mL (Cryptococcus neoformans [4]) of 34%. The inhibition at 6.25 µg/mL (Cryptococcus neoformans [5]) was 68%, the inhibition at 50 µg/mL (Candida albicans [31]) was 15% and the inhibition at 6.25 µg/mL (Candida tropicalis [32]) was 22%. For the same compound, the inhibition at 100 µg/mL (Candida albicans [33]) was 85%, the inhibition at 12.5 µg/mL (Cryptococcus neoformans [6]) was 76% and the inhibition at 6.25 µg/mL (Cryptococcus neoformans [7]) was 4%. For the same compound, the inhibition at 50 µg/mL (Cryptococcus neoformans [8]) was 89%, the inhibition at 50 µg/mL (Cryptococcus neoformans [9]) was 20% and the inhibition at 50 µg/mL (Candida albicans [34]) was 84%. The inhibition at 100 µg/mL (Candida albicans [35]) was 88%, the inhibition at 6.25 µg/mL (Cryptococcus neoformans [10]) was 0% and the inhibition at 12.5 µg/mL (Candida parapsilosis) was 0%. It also gave an inhibition at 25 µg/mL (Cryptococcus neoformans [11]) of 100%, an inhibition at 100 µg/mL (Candida albicans [36]) of 80% and an inhibition at 12.5 µg/mL (Cryptococcus neoformans [12]) of 90%. For the same compound, the inhibition at 100 µg/mL (Cryptococcus neoformans [13]) was 99%, the inhibition at 50 µg/mL (Cryptococcus neoformans [14]) was 69% and the inhibition at 25 µg/mL (Cryptococcus neoformans [15]) was 87%. For the same compound, the inhibition at 25 µg/mL (Cryptococcus neoformans [16]) was 57%, the inhibition at 25 µg/mL (Cryptococcus neoformans [17]) was 53% and the inhibition at 6.25 µg/mL (Cryptococcus neoformans [18]) was 0%. It also gave an inhibition at 100 µg/mL (Cryptococcus neoformans [19]) of 79%, an inhibition at 50 µg/mL (Nakaseomyces glabratus [37]) of 4% and an MIC (Aspergillus niger) of 50 µg/mL (≈ 242 µM). For the same compound, the inhibition at 6.25 µg/mL (Cryptococcus neoformans [20]) was 21%, the inhibition at 50 µg/mL (Cryptococcus neoformans [21]) was 75% and the inhibition at 25 µg/mL (Cryptococcus neoformans [22]) was 9%. For the same compound, the inhibition at 100 µg/mL (Cryptococcus neoformans [23]) was 98%, the inhibition at 25 µg/mL (Candida albicans [24]) was 63% and the inhibition at 6.25 µg/mL (Candida albicans [38]) was 0%. The inhibition at 6.25 µg/mL (Pichia kudriavzevii [39]) was 0%, the inhibition at 25 µg/mL (Pichia kudriavzevii [40]) was 0% and the inhibition at 25 µg/mL (Candida albicans [41]) was 0%. It also gave an inhibition at 12.5 µg/mL (Cryptococcus neoformans [25]) of 36% and an inhibition at 25 µg/mL (Candida albicans [42]) of 0%.
